Screening results from PubChem.
This is one part of a sample in which hits are shown more often than they occur.
T cruzi repl = inhibitors of intracellular T. cruzi growth, primary screen, luminescence, NIH3T3 host cells; T. cruzi beta-gal in NIH3T3, 90 h; inhibition, % (concentration not given with the values); 300,000 compounds, 1.4% hits;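 active = mean inhibition across valid replicates above about 55%, limit read from the data; inconclusive = mean below that limit but half or more replicates reach it; inactive = mean below it, under half of replicates reach it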;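 note: signal also drops with host cell toxicity which is not excluded here; 0% = plate median of DMSO wells and 100% = zero luminescence signal; higher percent means less beta-gal luminescence so fewer parasites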
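Read-out: Parasite load inhibition, % | Test system: Mouse NIH/3T3 fibroblasts infected with β-gal-expressing T. cruzi Tulahuen C4 | Amount: 5,000 cells/well | Medium: DMEM, 2% fetal bovine serum | Signal: GalScreen β-gal luminescence, detergent lysis, 60 min | Timing: 3 h attach, ≥90 h co-culture | Also added: Tulahuen C4 trypomastigotes, 5000/well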
NALP1 yeast inh = NALP1 inflammasome inhibitors in reconstituted yeast, colorimetric, S. cerevisiae, triplicate retest. inhibition, % at 10 µM. S. cerevisiae NALP1/ASC/caspase-1 growth, X-gal OD620, 72 h. 280,000 compounds, 0.61% hits; in the data active = inhibition mostly above about 24%, no sharp cut-off; inactive = mostly below about 32%
NLRP3 yeast inh = NALP3 inflammasome inhibitors in reconstituted yeast, primary screen, luminescence, uHTS. 330,000 compounds, 0.39% hits. inhibition, % at 10 µM. Yeast reconstituted NLRP3/ASC/caspase-1, beta-gal luminescence, 24 h;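 active = inhibition of 50% or more; inactive = inhibition below 50%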;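 note: plate controls were induced DMSO wells for no effect and uninduced yeast grown without galactose for full effect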
PolyA inhibitor = polyadenylation inhibitors in yeast reporter cells, primary screen, luminescence, S. cerevisiae | S. cerevisiae SKY197-pL101 polyadenylation reporter, beta-gal luminescence; efflux-impaired pdr1/pdr3 knockout yeast; score 100 = 6 SD above DMSO | activity score, % at 12 µM | 300,000 compounds, 0.02% hits | AID 1875, 2009;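 active = lowest replicate activity score at least 50, where 100 means six control SD above control mean; inconclusive = lowest score under 50 but half or more replicates reach 50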;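 note: yeast exposed to compound for 9 h at 30 °C; higher score means more reporter readthrough which indicates perturbed polyadenylation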
Lmaj promast = Leishmania major promastigote growth inhibition, primary screen; Leishmania major promastigotes, resazurin fluorescence viability; inhibition, % at 10 µM; 200,000 compounds, 9% hits; AID 1063, 2008; in the data active = inhibition above about 50%;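 note: promastigotes grown with compound for 44 hours at 28 °C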
Calb FLC = C. albicans growth inhibition with fluconazole, primary screen, CaCi-2 strain, Alamar Blue fluorescence; growth inhibition, % (concentration not given with the values); 300,000 compounds, 0.57% hits; AID 1979, 2009; C. albicans CaCi-2 + fluconazole, 48 h;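 active = growth inhibition above about 58% in most replicates, limit read from the data, passing the limit was not always enough; inconclusive = exactly half the replicates above a set limit; inactive = most replicates below a set limit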;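 note: all wells also contain fluconazole at 8 µg/ml as a sub-toxic cotreatment; 0% = median of DMSO wells and 100% = median of geldanamycin control wells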
The depositor's hits bear a star; u = inconclusive; x = not tested or not shown.

SMILES | T cruzi repl | NALP1 yeast inh | NLRP3 yeast inh | PolyA inhibitor | Lmaj promast | Calb FLC
CCCc1cc(-n2ccnc2C)n2c(nc3ccccc32)c1C#N | 16 | x | -4 | 0 | x | -12
CCC(C)(C)n1nnnc1C(c1ccncc1)N1CCC(Cc2ccccc2)CC1 (stereo unspecified) | 65* | 4 | -8 | -4 | 91* | -12
O=[N+]([O-])c1ccc(N2CCN(c3nc(-c4ccc(Cl)cc4)cs3)CC2)cc1 | 41 | -10 | 1 | -14 | 98* | 3
COc1ccc(-c2cc3c(=O)n(CC(=O)NCCCN4CCC(N5CCCCC5)CC4)nc(C)n3n2)cc1 | 56* | 13 | 1 | 18 | x | -2
CNc1ccc(Br)cc(C(=O)/C=C/c2cc(OC)ccc2OC)c1=O | -6 | 20 | 2 | 6 | 89* | -3
CCCCc1cc(=O)oc2c(C)c(OCc3nn[nH]n3)ccc12 | -8 | 14 | 11 | -11 | x | 8
O=[N+]([O-])c1ccccc1S(=O)(=O)Oc1ccccc1/C=N/n1cnnc1 | -17 | 38 | 8 | 13 | 72* | 0
O=S(=O)(Nc1ccc2c(c1)nc1n2CCN(Cc2ccccc2)C1)c1ccc(F)cc1 | 18 | 16 | 26 | 1 | 100* | -21
CCOC(=O)C1CCN(CC(O)COCc2ccccc2)CC1 (stereo unspecified) | -21 | 16 | -2 | 14 | x | -2
COc1cccc(CN2CCNC(=O)C2CC(=O)NC2CCCC2)c1OC (stereo unspecified) | -3 | 0 | 7 | 12 | x | -10
O=C(c1cc(Cl)ccc1[N+](=O)[O-])n1cnc2ccccc21 | -20 | 13 | -4 | -16 | 55* | -7
Cc1c(C(=O)N/N=C/C(C)C)[nH]c2ccc([N+](=O)[O-])cc12 | -2 | 14 | 5 | 16 | 51* | 22
CCn1c2ccccc2c2nc3cc(OC)c(OC)cc3nc21 | 41 | 6 | 29 | -24 | 73* | 17
Cc1[nH]n(-c2ccccc2)c(=O)c1/C=N/NC(=O)C(C)C | -14 | -12 | -7 | 4 | -1 | -8
Cc1nc2ccc(NC(=O)c3cccc(S(=O)(=O)N4CC(C)OC(C)C4)c3)cc2s1 (stereo unspecified) | 19 | -3 | 13 | 13 | 98* | 15
COc1ccccc1CNC1CCN(Cc2ccccc2)CC1 | 7 | 12 | 8 | -14 | x | -7
CCN(CC(=O)N1CCC(C)CC1)S(=O)(=O)c1ccc(C)cc1 | -3 | 6 | 9 | -1 | x | -7
CCOC(=O)c1ccc(-n2c(C)ccc2C)cc1 | -3 | 15 | 3 | -2 | -4 | -9
COCCNc1nc(-c2ccccc2)nc2ccccc12 | 22 | 15 | 16 | 1 | 84* | 41
O=C(CSc1nnnn1-c1ccccc1)N1N=CCC1c1ccccc1 (stereo unspecified) | 25 | 30 | 4 | -2 | -3 | -6
Cc1ccc(C)c(C(=O)CN2Cc3ccccc3C2=O)c1 | -8 | x | 24 | -14 | x | 11
O=C(NCC1CCCO1)c1ccc(Cl)c(S(=O)(=O)N2CCCCC2)c1 (stereo unspecified) | -5 | 0 | 21 | -11 | x | 32
CCOc1ccccc1N(C)S(=O)(=O)c1ccc2c(c1)CC(C)N2C(=O)C1CC1 (stereo unspecified) | 5 | 0 | 19 | 4 | x | -5
COCCn1c(-c2ccc(OC)cc2)nc2ccccc21 | -5 | 0 | 18 | -3 | 56* | -4
C=C(C(=O)c1ccccc1)C(c1ccccc1)C(C)C(=O)c1ccccc1 (stereo unspecified) | 49 | 18 | 15 | -28 | 89* | -3
SMILES | T cruzi repl | NALP1 yeast inh | NLRP3 yeast inh | PolyA inhibitor | Lmaj promast | Calb FLC
CC1CCN(CCCCOc2ccccc2F)CC1 | -19 | 0 | 21 | -4 | x | -2
Cc1ccccc1NS(=O)(=O)c1cc(C(=O)Nc2cccc([N+](=O)[O-])c2)ccc1C | 31 | 11 | -5 | 10 | 72* | -2
O=C(NCC1CCCN1S(=O)(=O)c1cccs1)C(=O)Nc1ccc(F)cc1F (stereo unspecified) | -5 | x | 5 | 5 | x | 2
COc1ccc(C2=NN(C(=O)c3cccc([N+](=O)[O-])c3)C(c3cccc([N+](=O)[O-])c3)C2)cc1 (stereo unspecified) | 25 | x | 10 | -7 | 53* | 28
Cc1nn(Cc2cccc(F)c2)c(C)c1NC(=O)c1ccc(COc2ccccc2Cl)cc1 | 57* | -4 | 10 | 16 | 35 | -5
Cc1ccc(NS(=O)(=O)c2cccc(C(=O)NCC(c3ccc(F)cc3)N3CCOCC3)c2)cc1 (stereo unspecified) | 20 | x | -10 | 2 | x | -2
COc1ccc(S(=O)(=O)N2CCOC2CNC(=O)C(=O)NCc2ccccn2)cc1C (stereo unspecified) | -6 | 23 | 8 | 13 | x | 0
COc1ccc(C(C)(C)C)cc1NC(=O)COC(=O)c1ccc([N+](=O)[O-])o1 | 20 | 5 | 10 | -15 | 1 | -5
C/C(=N\Nc1cccc(Cl)c1)c1ccc(-n2ccnc2)cc1 | x | -4 | x | x | 1 | x
CCOC(=O)c1sc2ncn(C(CC)C(=O)OC)c(=O)c2c1C (stereo unspecified) | 6 | -49 | 15 | -3 | 18 | -4
Cc1cc(Br)ccc1OCCn1ccnc1 | 48 | 55* | 27 | 6 | 72* | -10
COc1cccc(C(=O)C2CCCN(Cc3cccc(-n4cccn4)c3)C2)c1 (stereo unspecified) | 46 | x | 10 | 14 | x | -9
CN(CCN1CCOCC1)Cc1nc(-c2cccs2)no1 | -2 | -2 | 8 | 8 | 73* | 0
Cc1ccc(NC(=S)N(Cc2cccs2)Cc2cc3cccc(C)c3[nH]c2=O)cc1 | 9 | 10 | 10 | -4 | 92* | -6
COc1ccc(/C=N/Nc2nc(N3CCCC3)nc(N3CCCC3)n2)cc1 | 6 | 18 | x | -17 | 63* | -3
C=C(C)CSc1nc2c(c(=O)[nH]c(=O)n2C)n1CCC(C)C | -4 | -17 | 1 | 9 | -1 | 4
C#CCOC(=O)c1cc(Cl)c(=O)n(Cc2ccc(Cl)cc2Cl)c1 | 0 | 9 | 19 | -27 | x | -13
CCCCN(C(=O)/C=C/c1ccc(OC)cc1)C1CCS(=O)(=O)C1 (stereo unspecified) | 7 | x | 14 | -3 | x | x
N/C(=N\c1nc2c(c(=O)[nH]1)CCC2)Nc1ccccc1 | 4 | 20 | 16 | 10 | 73* | -1
CCC(=O)C1CCCN(C(=O)c2ccc(OC3CCN(C(=O)CCOC)CC3)cc2)C1 (stereo unspecified) | -7 | -3 | 11 | -5 | x | -2
O=C(COC(=O)/C=C/c1ccc(OC(F)F)cc1)NCc1cccs1 | -3 | 20 | 31 | -3 | 0 | -1
Cc1cc(NC(=O)c2cccc([N+](=O)[O-])c2)no1 | -2 | x | 15 | -9 | x | 14
CCOC(=O)c1c(-c2ccccc2)oc2ccc(O)cc12 | -13 | 12 | 18 | -15 | x | 2
CSc1ccc(/C=C(/NC(=O)c2ccc(C)cc2)C(=O)Nc2cccc(C)c2)cc1 | -10 | 11 | -2 | -4 | 63* | -17
